Tests used:
[1] = biological target: T1, Transient receptor potential cation channel subfamily A member 1 (Rattus norvegicus, UniProt Q6RI86); test: Agonist activity at rat TRPA1 channel expressed in HEK293 cells assessed as increase in intracellular calcium influx; format: functional, cell-based
[2] = biological target: T2, Transient receptor potential cation channel subfamily A member 1 (Homo sapiens, UniProt O75762); test: Agonist activity at human TRPA1 channel expressed in HEK293 cells assessed as increase in membrane currents; format: functional, cell-based
T2 sequence (O75762 whole entry): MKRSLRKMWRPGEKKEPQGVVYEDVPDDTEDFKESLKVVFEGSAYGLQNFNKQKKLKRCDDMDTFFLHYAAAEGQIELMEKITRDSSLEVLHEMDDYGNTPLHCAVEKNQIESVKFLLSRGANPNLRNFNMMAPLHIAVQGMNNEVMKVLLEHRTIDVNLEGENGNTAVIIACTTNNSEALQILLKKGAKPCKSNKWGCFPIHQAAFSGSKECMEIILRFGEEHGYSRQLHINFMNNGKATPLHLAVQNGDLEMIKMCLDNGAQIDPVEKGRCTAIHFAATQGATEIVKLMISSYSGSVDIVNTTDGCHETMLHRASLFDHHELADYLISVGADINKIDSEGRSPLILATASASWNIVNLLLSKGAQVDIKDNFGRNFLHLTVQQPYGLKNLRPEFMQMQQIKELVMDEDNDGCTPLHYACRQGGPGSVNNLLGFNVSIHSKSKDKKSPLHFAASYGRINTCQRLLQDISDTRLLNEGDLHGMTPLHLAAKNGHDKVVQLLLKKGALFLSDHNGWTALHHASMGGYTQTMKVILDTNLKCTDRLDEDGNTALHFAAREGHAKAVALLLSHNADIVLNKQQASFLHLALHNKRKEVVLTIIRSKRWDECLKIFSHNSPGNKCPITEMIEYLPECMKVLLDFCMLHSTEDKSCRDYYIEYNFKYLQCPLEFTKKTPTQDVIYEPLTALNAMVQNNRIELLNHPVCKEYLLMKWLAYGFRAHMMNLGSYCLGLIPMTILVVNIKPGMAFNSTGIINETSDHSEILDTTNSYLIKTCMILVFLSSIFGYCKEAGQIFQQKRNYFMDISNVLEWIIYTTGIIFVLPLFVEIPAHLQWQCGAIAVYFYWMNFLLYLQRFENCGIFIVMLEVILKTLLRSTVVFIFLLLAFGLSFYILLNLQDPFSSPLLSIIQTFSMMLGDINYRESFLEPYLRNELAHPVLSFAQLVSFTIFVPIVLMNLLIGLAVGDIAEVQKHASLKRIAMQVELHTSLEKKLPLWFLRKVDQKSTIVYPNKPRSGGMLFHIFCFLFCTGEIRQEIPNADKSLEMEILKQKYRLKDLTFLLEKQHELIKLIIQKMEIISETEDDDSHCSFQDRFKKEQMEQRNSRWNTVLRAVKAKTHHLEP

[3] = biological target: T3, Transient receptor potential cation channel subfamily A member 1 (Mus musculus, UniProt Q8BLA8); test: Agonist activity at mouse TRPA1 channel expressed in CHO cells assessed as increase in intracellular calcium influx; format: functional, cell-based
T3 sequence (Q8BLA8 whole entry): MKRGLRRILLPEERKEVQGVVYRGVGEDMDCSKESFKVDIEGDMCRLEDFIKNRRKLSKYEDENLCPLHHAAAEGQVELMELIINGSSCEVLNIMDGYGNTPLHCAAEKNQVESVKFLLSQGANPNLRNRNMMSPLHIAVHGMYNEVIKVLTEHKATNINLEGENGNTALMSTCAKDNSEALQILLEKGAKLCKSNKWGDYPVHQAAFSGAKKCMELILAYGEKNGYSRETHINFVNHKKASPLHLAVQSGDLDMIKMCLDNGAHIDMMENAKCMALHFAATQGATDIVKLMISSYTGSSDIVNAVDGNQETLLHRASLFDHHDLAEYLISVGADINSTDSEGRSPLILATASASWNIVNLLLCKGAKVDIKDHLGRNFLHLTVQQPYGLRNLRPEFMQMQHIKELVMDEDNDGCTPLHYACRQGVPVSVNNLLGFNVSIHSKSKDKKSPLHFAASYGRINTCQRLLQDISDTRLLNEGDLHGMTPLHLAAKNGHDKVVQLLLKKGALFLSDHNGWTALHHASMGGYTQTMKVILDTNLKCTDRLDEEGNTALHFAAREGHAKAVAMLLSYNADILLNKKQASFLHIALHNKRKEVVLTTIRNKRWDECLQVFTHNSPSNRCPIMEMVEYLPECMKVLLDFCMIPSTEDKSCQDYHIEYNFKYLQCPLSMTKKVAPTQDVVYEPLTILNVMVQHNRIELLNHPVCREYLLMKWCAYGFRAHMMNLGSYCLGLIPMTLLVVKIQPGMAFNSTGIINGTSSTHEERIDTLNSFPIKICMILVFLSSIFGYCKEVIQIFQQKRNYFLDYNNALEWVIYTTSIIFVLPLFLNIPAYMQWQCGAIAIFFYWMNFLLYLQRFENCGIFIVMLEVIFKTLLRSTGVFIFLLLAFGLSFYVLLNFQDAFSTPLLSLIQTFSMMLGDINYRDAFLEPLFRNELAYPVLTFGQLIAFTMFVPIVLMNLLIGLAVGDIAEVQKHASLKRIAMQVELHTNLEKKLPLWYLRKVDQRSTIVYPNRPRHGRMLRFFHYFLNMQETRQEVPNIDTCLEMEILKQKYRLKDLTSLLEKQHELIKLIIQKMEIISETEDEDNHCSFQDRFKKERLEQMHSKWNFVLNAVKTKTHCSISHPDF

[4] = biological target: T2, Transient receptor potential cation channel subfamily A member 1; test: Agonist activity at human TRPA1 channel expressed in CHO cells assessed as increase in intracellular calcium levels; format: functional, cell-based
[5] = biological target: T2, Transient receptor potential cation channel subfamily A member 1; test: Antagonist activity at human TRPA1 channel expressed in CHO cells assessed as inhibition of cinnamaldehyde-induced intracellular calcium influx; format: functional, cell-based
[6] = biological target: T2, Transient receptor potential cation channel subfamily A member 1; test: Activation of TRPA1 channel
Summary of the method: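 Cell lines transfected with TRPA1 and loaded with a calcium-sensitive dye, read on FLIPR. Calcium influx is counted as the change in fluorescence above background. Each material was tested by preincubation or by direct addition. Calcium counts are expressed as a percentage of the control calcium count.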

[7] = biological target: T2, Transient receptor potential cation channel subfamily A member 1; test: Agonist activity at human TRPA1 channel in HEK293 cells assessed as increase in intracellular calcium influx by radiometric Ca2+ imaging; format: functional, cell-based
[8] = biological target: T3, Transient receptor potential cation channel subfamily A member 1; test: Antagonist activity at mouse TRPA1 channel expressed in CHO cells assessed as blockade of agonist-induced whole cell conductance by electrophysiology; format: functional, cell-based
[9] = biological target: T1, Transient receptor potential cation channel subfamily A member 1; test: Agonist activity at TRPA1 channel in rat DRG neurons assessed as increase in intracellular calcium influx; format: functional, cell-based
[10] = biological target: T2, Transient receptor potential cation channel subfamily A member 1; test: Antagonist activity at TRPA1 channel at 10 uM; format: functional
[11] = biological target: T2, Transient receptor potential cation channel subfamily A member 1; test: Antagonist activity at TRPA1 channel at 1 uM; format: functional
[12] = biological target: T2, Transient receptor potential cation channel subfamily A member 1; test: Antagonist activity at TRPA1 channel; format: functional
[13] = biological target: T2, Transient receptor potential cation channel subfamily A member 1; test: Activation of TRPA1 channel expressed in CHO cells assessed as increase in intracellular calcium levels; format: cell-based
[14] = biological target: T2, Transient receptor potential cation channel subfamily A member 1; test: Agonist activity at human TRPA1 channel expressed in HEK293 cells assessed as increase in intracellular calcium influx; format: functional, cell-based
[15] = biological target: T2, Transient receptor potential cation channel subfamily A member 1; test: Antagonist activity at human TRPA1 channel assessed as inhibition of allyl isothiocyanate-induced intracellular calcium influx; format: functional, cell-based
[16] = biological target: T3, Transient receptor potential cation channel subfamily A member 1; test: Agonist activity at mouse TRPA1 channel expressed in HEK293 cells assessed as increase in intracellular calcium influx; format: functional, cell-based
[17] = biological target: T3, Transient receptor potential cation channel subfamily A member 1; test: Agonist activity at TRPA1 channel in mouse dorsal root ganglion cells assessed as increase in intracellular calcium influx by radiometric Ca2+ imaging; format: functional, tissue-based
[18] = biological target: Transient receptor potential cation channel subfamily V member 1 (Homo sapiens, UniProt Q8NER1); test: Activation of TRPV1 channel
Transient receptor potential cation channel subfamily V member 1, sequence (Q8NER1 whole entry): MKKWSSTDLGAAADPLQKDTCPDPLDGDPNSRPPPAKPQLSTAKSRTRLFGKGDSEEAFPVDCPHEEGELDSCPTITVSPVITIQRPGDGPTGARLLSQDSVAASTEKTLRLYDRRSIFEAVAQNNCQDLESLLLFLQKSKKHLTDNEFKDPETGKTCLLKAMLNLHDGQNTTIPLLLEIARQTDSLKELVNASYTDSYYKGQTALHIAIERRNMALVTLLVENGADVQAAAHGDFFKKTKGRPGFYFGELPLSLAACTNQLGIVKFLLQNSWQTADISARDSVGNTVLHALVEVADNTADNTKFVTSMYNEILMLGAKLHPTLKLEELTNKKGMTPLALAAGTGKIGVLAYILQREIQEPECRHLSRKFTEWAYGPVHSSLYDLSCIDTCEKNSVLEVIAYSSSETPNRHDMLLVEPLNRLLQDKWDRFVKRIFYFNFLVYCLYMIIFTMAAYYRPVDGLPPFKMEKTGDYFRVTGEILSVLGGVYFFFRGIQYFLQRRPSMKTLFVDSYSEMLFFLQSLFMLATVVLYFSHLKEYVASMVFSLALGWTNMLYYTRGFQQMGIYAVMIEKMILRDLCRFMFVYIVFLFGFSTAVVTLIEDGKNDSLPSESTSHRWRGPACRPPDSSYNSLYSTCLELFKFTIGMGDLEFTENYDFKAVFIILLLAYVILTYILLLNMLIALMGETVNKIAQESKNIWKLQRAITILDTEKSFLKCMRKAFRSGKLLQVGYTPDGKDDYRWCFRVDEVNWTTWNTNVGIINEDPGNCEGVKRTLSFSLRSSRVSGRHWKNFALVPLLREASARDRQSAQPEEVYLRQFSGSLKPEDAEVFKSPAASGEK

T1 sequence (Q6RI86 whole entry): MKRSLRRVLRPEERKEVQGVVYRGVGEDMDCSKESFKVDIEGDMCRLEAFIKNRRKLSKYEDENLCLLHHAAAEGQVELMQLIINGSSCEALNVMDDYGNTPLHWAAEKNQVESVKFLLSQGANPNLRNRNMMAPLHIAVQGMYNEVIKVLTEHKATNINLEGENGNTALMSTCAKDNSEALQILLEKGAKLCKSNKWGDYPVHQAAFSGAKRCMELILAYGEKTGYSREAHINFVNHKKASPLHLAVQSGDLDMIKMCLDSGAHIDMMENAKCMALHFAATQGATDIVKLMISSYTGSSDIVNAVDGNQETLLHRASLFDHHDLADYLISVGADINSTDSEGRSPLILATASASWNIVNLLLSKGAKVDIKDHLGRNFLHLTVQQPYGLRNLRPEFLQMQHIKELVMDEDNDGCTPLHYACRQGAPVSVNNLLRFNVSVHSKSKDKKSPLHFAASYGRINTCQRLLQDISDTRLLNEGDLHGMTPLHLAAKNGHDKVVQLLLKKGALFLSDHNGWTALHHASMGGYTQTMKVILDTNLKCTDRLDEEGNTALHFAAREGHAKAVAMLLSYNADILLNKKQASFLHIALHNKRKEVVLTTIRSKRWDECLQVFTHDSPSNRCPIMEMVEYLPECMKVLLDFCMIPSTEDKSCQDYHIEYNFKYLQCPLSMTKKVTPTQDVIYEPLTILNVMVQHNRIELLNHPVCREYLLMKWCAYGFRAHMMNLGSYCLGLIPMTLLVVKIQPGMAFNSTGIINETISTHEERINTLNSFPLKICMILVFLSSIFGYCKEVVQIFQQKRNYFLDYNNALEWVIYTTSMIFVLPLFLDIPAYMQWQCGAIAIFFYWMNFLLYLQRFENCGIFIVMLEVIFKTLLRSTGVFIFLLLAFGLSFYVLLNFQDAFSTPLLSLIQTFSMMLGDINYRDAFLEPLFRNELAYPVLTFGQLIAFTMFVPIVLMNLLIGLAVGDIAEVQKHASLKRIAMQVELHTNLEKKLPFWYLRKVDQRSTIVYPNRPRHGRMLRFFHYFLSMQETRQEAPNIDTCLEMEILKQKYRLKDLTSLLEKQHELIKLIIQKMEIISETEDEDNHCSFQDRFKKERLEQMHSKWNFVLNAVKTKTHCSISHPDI

**Q.** For `CCCCCc1cc(O)c2c(c1)OC(C)(C)[C@@H]1CCC(C)=C[C@@H]21` [DRONABINOL], which EC50 [1] is on record?
**A.** 0.23 µM

**Q.** For `CC(C)CN1C(=O)/C(=C/C(=O)O)c2cccc(Cl)c21`, which EC50 [2] is on record?
**A.** 0.61 µM

**Q.** Which EC50 [3] does the source give for `COC(=O)C1=C(C)NC(C)=C(C(=O)OCCN(C)Cc2ccccc2)C1c1cccc([N+](=O)[O-])c1` (stereo unspecified) [NICARDIPINE] here?
**A.** 0.5 µM

**Q.** How did the EC50 [4] turn out when `C=CCSSSCC=C` [ALLITRIDIN] was run?
**A.** 0.49 µM

**Q.** How did the IC50 [5] turn out when `CCC(=N\O)/C(C)=C/c1ccc(C)nc1` was run?
**A.** > 100 µM

**Q.** With `CC(C)CN1C(=O)/C(=C/C(=O)O)c2cccc(F)c21` as the molecule, how does the EC50 [2] read?
**A.** 0.83 µM

**Q.** With `COCCOC(=O)C1=C(C)NC(C)=C(C(=O)OC(C)C)C1c1cccc([N+](=O)[O-])c1` (stereo unspecified) [NIMODIPINE] as the molecule, how does the EC50 [3] read?
**A.** 0.8 µM

**Q.** `CN1CCC[C@H]1c1cccnc1` [NICOTINE] was tested. Which EC50 [6] did it give?
**A.** 17 µM

**Q.** With `CCCCCCCC/C=C(\CCCCCCCC(=O)O)[N+](=O)[O-]` [NITROLEIC ACID] as the molecule, how does the EC50 [7] read?
**A.** 1 µM

**Q.** For `CC1CCC(C(C)C)C(O)C1` (stereo unspecified) [MENTHOL], which EC50 [8] is on record?
**A.** 56 µM

**Q.** Which EC50 [1] does the source give for `CCCCCc1cc(O)c2c(c1)OC(C)(CCC=C(C)C)C=C2` (stereo unspecified) [CANNABICHROMENE] here?
**A.** 0.06 µM

**Q.** What about the EC50 [9] of the same molecule?
**A.** 34.3 µM

**Q.** What does the source list for `CN1C(=O)c2cccc(CC(=O)Nc3nc(-c4ccc(C(F)(F)F)c(F)c4)cs3)c2C1=O`?
**A.** inhibition [10]: 100%; inhibition [11]: 97%

**Q.** How did the EC50 [2] turn out when `O=C1/C(=C/c2nccs2)c2ccccc2N1Cc1ccccc1` was run?
**A.** 5.65 µM

**Q.** Which results are given for `CN1C(=O)c2cccc(CC(=O)Nc3nc(-c4cccc(C(F)(F)F)c4)cs3)c2C1=O`?
**A.** IC50 [12]: 0.5 µM; inhibition [10]: 96%; inhibition [11]: 60%

**Q.** How did the EC50 [4] turn out when `CC1(C)CCC[C@]2(C)[C@@H](C=O)C(C=O)=CC[C@@H]12` [POLYGODIAL] was run?
**A.** 0.059 µM

**Q.** For `CCCCC[C@H](O)/C=C/[C@H]1C=CC(=O)[C@@H]1CCCCCCC(=O)O` [PROSTAGLANDIN A1], which EC50 [6] is on record?
**A.** 15.1 µM

**Q.** For `O=C(O)/C=C1/C(=O)N(Cc2ccccc2)c2ccc(F)cc21`, which EC50 [2] is on record?
**A.** 4.45 µM

**Q.** What does the source list for `C=CCSSCC=C`?
**A.** EC50 [4]: 7.55 µM; EC50 [6]: 125 µM

**Q.** `O=C/C=C/c1ccccc1` was tested. Which EC50 [13] did it give?
**A.** 6.5 µM

**Q.** How did the EC50 [6] turn out when `S=C=NCCc1ccccc1` [PHENETHYLISOTHIOCYANATE] was run?
**A.** 10 µM

**Q.** Which EC50 [14] does the source give for `Cc1ccc(C(C)C)cc1O` [CARVACROL] here?
**A.** 7 µM

**Q.** `C=C(C)[C@@H]1CCC(C)=C[C@H]1c1c(O)cc(CCCCC)cc1O` [CANNABIDIOL] was tested. Which EC50 [1] did it give?
**A.** 0.096 µM

**Q.** For `CCC(=N\O)/C(C)=C/c1cncc2ccccc12`, which IC50 [5] is on record?
**A.** > 100 µM

**Q.** Which IC50 [15] does the source give for `Cn1c(=O)c2c(ncn2CC(=O)Nc2nc(-c3ccccc3)cs2)n(C)c1=O` here?
**A.** < 1 µM

**Q.** For `NC(=O)/C=C1/C(=O)N(CC2CCCC2)c2c(F)cccc21`, which EC50 [2] is on record?
**A.** 0.66 µM

**Q.** `C=CC=O` [ACROLEIN] was tested. Which EC50 [6] did it give?
**A.** 0.8 µM

**Q.** For `CCCCC[C@H](O)/C=C/[C@H]1C=CC(=O)[C@H]1C/C=C\CCCC(=O)O`, which EC50 [6] is on record?
**A.** 22.4 µM

**Q.** For `COC(=O)c1cccc(CN2C(=O)/C(=C/C(N)=O)c3ccccc32)c1`, which EC50 [2] is on record?
**A.** 1.2 µM

**Q.** How did the EC50 [4] turn out when `CCCCC(CC)C1NC(=O)N(SC(Cl)(Cl)Cl)C1=O` (stereo unspecified) [CHLORDANTOIN] was run?
**A.** 3 µM

**Q.** How did the EC50 [1] turn out when `CCCCCc1cc(O)c2c(c1C(=O)O)OC(C)(C)[C@@H]1CCC(C)=C[C@@H]21` [TETRAHYDROCANNABINOL ACID] was run?
**A.** 0.24 µM

**Q.** How did the EC50 [14] turn out when `NC(=O)c1cccc(-c2cccc(OC(=O)NC3CCCCC3)c2)c1` [URB-597] was run?
**A.** 24.5 µM

**Q.** How did the IC50 [15] turn out when `CCOc1ccccc1-c1csc(NC(=O)Cn2cnc3c2c(=O)n(C)c(=O)n3C)n1` was run?
**A.** < 1 µM

**Q.** With `Cn1c(=O)c2c(ncn2CC(=O)Nc2nc(-c3cccc(F)c3)cs2)n(C)c1=O` as the molecule, how does the IC50 [15] read?
**A.** < 1 µM

**Q.** How did the EC50 [3] turn out when `CCOC(=O)C1=C(C)NC(C)=C(C(=O)OC)C1c1cccc([N+](=O)[O-])c1` (stereo unspecified) [NITRENDIPINE] was run?
**A.** 3.8 µM

**Q.** Which EC50 [14] does the source give for `CC1(C)C[C@H]2C=C(C=O)[C@]3(C=O)C[C@]3(C)[C@H]2C1` [ISOVELLERAL] here?
**A.** 0.59 µM

**Q.** And the EC50 [16]?
**A.** 2.58 µM

**Q.** And the EC50 [17]?
**A.** 130 µM

**Q.** With `CCN(CC)C(=S)SSC(=S)N(CC)CC` as the molecule, how does the EC50 [4] read?
**A.** 3 µM

**Q.** For `C/C=C/C=C/C=C\CC/C=C/C(=O)NCC(C)(C)O`, which EC50 [18] is on record?
**A.** 1.1 µM

**Q.** What about the EC50 [6] of the same molecule?
**A.** 6.6 µM

**Q.** For `O=C(O)/C=C1/C(=O)N(CC2CCCC2)c2c(F)cccc21`, which EC50 [2] is on record?
**A.** 0.51 µM

**Q.** With `CCC(=N\O)/C(C)=C/c1cnc2ccccc2c1` as the molecule, how does the IC50 [5] read?
**A.** > 100 µM

**Q.** `CN1C(=O)c2cccc(CC(=O)Nc3nc(-c4cc(F)c(C(F)(F)F)c(F)c4)cs3)c2C1=O` was tested. Which IC50 [12] did it give?
**A.** 0.25 µM

**Q.** What about the inhibition [10] of the same molecule?
**A.** 100%

**Q.** What about the inhibition [11] of the same molecule?
**A.** 92%

**Q.** For `C=C(C)C1CC=C(C=O)CC1` (stereo unspecified), which EC50 [6] is on record?
**A.** 41 µM
